# From ChEMBL document CHEMBL2384929, “Synthesis and biological evaluation of fluoro analogues of antimitotic phenstatin” (Bioorg Med Chem, 2013)
# How the values were obtained:
# [1] = system: MDA-MB-435; experiment: Cytotoxicity against human MDA-MB-435 cells assessed as growth inhibition at 10 uM after 48 hrs by SRB assay; assay type: functional; conditions: MDA-MB-435, 48 h, read-out: GI
# Summary of the method: (§1)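 Single-dose NCI 60-cell screen at 10 µM with 48 h exposure and sulforhodamine B read-out. Values are percentage growth per cell line. A summary ratio counts cell lines with 0–50% growth over all cell lines tested.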
# [2] = system: SR; experiment: Cytotoxicity against human SR cells assessed as growth inhibition at 10 uM after 48 hrs by SRB assay; assay type: functional; conditions: read-out: GI; summary of the method: as §1
# [3] = organism: Ovis aries; experiment: Inhibition of sheep brain tubulin assembly at 100 uM by DAPI staining-based fluorescence assay
# Summary of the method: (§2)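 Tubulin from sheep brain, purified by two assembly–disassembly cycles, at about 2–3 mg/mL in 0.1 M MES, 0.5 mM MgCl2, 1 mM EGTA, 1 mM GTP, pH 6.6. Assembly followed by DAPI fluorescence at 37 °C. Single-point inhibition tested at 100 µM. IC50 is the concentration halving the assembly rate relative to no compound, mean of two experiments, with reference inhibitors run the same day.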
# [4] = system: SN12C; experiment: Cytotoxicity against human SN12C cells assessed as growth inhibition after 48 hrs by SRB assay; assay type: functional
# Summary of the method: (§3)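 Run in the NCI 60 human tumour cell line panel. Cells exposed for 48 h, growth read by sulforhodamine B. Compounds were first screened at a single 10 µM dose, and those meeting preset threshold inhibition criteria went on to the 5-dose screen. GI50 is the molar concentration giving 50% growth inhibition.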
# [5] = system: SK-OV-3; experiment: Cytotoxicity against human SKOV3 cells assessed as growth inhibition after 48 hrs by SRB assay; assay type: functional; conditions: SK-OV-3, 48 h; summary of the method: as §3
# [6] = system: BT-549; experiment: Cytotoxicity against human BT549 cells assessed as growth inhibition after 48 hrs by SRB assay; assay type: functional; conditions: BT-549, 48 h; summary of the method: as §3
# [7] = system: NCI/ADR-RES; experiment: Cytotoxicity against human NCI/ADR-RES cells assessed as growth inhibition after 48 hrs by SRB assay; assay type: functional; summary of the method: as §3
# [8] = system: HL-60(TB); experiment: Cytotoxicity against human HL-60(TB) cells assessed as growth inhibition after 48 hrs by SRB assay; assay type: functional; conditions: HL-60, 48 h
# Summary of the method: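 NCI 60-human-cancer-cell-line screen; only compounds meeting predetermined threshold inhibition criteria in the single-dose test went on to the 5-dose screen. Cells exposed for 48 h and growth read by sulforhodamine B assay. GI50 is the molar concentration giving 50% growth inhibition of tumour cells.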
# [9] = system: SF-268; experiment: Cytotoxicity against human SF268 cells assessed as growth inhibition after 48 hrs by SRB assay; assay type: functional; conditions: SF-268, 48 h; summary of the method: as §3
# [10] = system: MDA-MB-231; experiment: Cytotoxicity against human MDA-MB-231 cells assessed as growth inhibition after 48 hrs by SRB assay; assay type: functional; conditions: MDA-MB-231, 48 h; summary of the method: as §3
# [11] = system: SNB-75; experiment: Cytotoxicity against human SNB75 cells assessed as growth inhibition after 48 hrs by SRB assay; assay type: functional; conditions: SNB-75, 48 h; summary of the method: as §3
# [12] = system: K562; experiment: Cytotoxicity against human K562 cells assessed as growth inhibition after 48 hrs by SRB assay; assay type: functional; conditions: K562, 48 h; summary of the method: as §3
# [13] = system: NCI-H460; experiment: Cytotoxicity against human NCI-H460 cells assessed as growth inhibition after 48 hrs by SRB assay; assay type: functional; conditions: NCI-H460, 48 h; summary of the method: as §3
# [14] = system: M14; experiment: Cytotoxicity against human M14 cells assessed as growth inhibition after 48 hrs by SRB assay; assay type: functional; conditions: M14, 48 h; summary of the method: as §3
# [15] = system: MDA-MB-435; experiment: Cytotoxicity against human MDA-MB-435 cells assessed as growth inhibition after 48 hrs by SRB assay; assay type: functional; conditions: MDA-MB-435, 48 h; summary of the method: as §3
# [16] = system: SF-539; experiment: Cytotoxicity against human SF539 cells assessed as growth inhibition after 48 hrs by SRB assay; assay type: functional; conditions: SF-539, 48 h; summary of the method: as §3
# [17] = system: PC-3; experiment: Cytotoxicity against human PC3 cells assessed as growth inhibition after 48 hrs by SRB assay; assay type: functional; conditions: PC-3, 48 h; summary of the method: as §3
# [18] = system: HCT-15; experiment: Cytotoxicity against human HCT15 cells assessed as growth inhibition after 48 hrs by SRB assay; assay type: functional; conditions: HCT-15, 48 h; summary of the method: as §3
# [19] = system: RXF 393; experiment: Cytotoxicity against human RXF393 cells assessed as growth inhibition after 48 hrs by SRB assay; assay type: functional; conditions: RXF 393, 48 h; summary of the method: as §3
# [20] = system: KM12; experiment: Cytotoxicity against human KM12 cells assessed as growth inhibition after 48 hrs by SRB assay; assay type: functional; conditions: KM12, 48 h; summary of the method: as §3
# [21] = system: DU-145; experiment: Cytotoxicity against human DU145 cells assessed as growth inhibition after 48 hrs by SRB assay; assay type: functional; conditions: DU-145, 48 h; summary of the method: as §3
# [22] = system: SR; experiment: Cytotoxicity against human SR cells assessed as growth inhibition after 48 hrs by SRB assay; assay type: functional; summary of the method: as §3
# [23] = system: SW-620; experiment: Cytotoxicity against human SW620 cells assessed as growth inhibition after 48 hrs by SRB assay; assay type: functional; conditions: SW-620, 48 h; summary of the method: as §3
# [24] = system: NCI-H23; experiment: Cytotoxicity against human NCI-H23 cells assessed as growth inhibition after 48 hrs by SRB assay; assay type: functional; conditions: NCI-H23, 48 h; summary of the method: as §3
# [25] = system: Hs-578T; experiment: Cytotoxicity against human Hs578T cells assessed as growth inhibition after 48 hrs by SRB assay; assay type: functional; summary of the method: as §3
# [26] = system: NCI-H522; experiment: Cytotoxicity against human NCI-H522 cells assessed as growth inhibition after 48 hrs by SRB assay; assay type: functional; conditions: NCI-H522, 48 h; summary of the method: as §3
# [27] = system: CCRF-CEM; experiment: Cytotoxicity against human CCRF-CEM cells assessed as growth inhibition after 48 hrs by SRB assay; assay type: functional; summary of the method: as §3
# [28] = Inhibition of sheep brain tubulin assembly by DAPI staining-based fluorescence assay; parameters: species or system Ovis aries; summary of the method: as §2
# [29] = system: Malme-3M; experiment: Cytotoxicity against human MALME-3M cells assessed as growth inhibition after 48 hrs by SRB assay; assay type: functional; summary of the method: as §3
# [30] = system: OVCAR-3; experiment: Cytotoxicity against human OVCAR3 cells assessed as growth inhibition after 48 hrs by SRB assay; assay type: functional; conditions: OVCAR-3, 48 h; summary of the method: as §3
# [31] = system: SNB-19; experiment: Cytotoxicity against human SNB19 cells assessed as growth inhibition after 48 hrs by SRB assay; assay type: functional; conditions: SNB-19, 48 h; summary of the method: as §3
# [32] = system: ACHN; experiment: Cytotoxicity against human ACHN cells assessed as growth inhibition after 48 hrs by SRB assay; assay type: functional; summary of the method: as §3
# [33] = system: NCI-H522; experiment: Cytotoxicity against human NCI-H522 cells assessed as growth inhibition at 10 uM after 48 hrs by SRB assay; assay type: functional; conditions: NCI-H522, 48 h, read-out: GI; summary of the method: as §1
# [34] = system: NCI/ADR-RES; experiment: Cytotoxicity against human NCI/ADR-RES cells assessed as growth inhibition at 10 uM after 48 hrs by SRB assay; assay type: functional; conditions: read-out: GI; summary of the method: as §1
# [35] = system: KM12; experiment: Cytotoxicity against human KM12 cells assessed as growth inhibition at 10 uM after 48 hrs by SRB assay; assay type: functional; conditions: KM12, 48 h, read-out: GI; summary of the method: as §1
# [36] = system: K562; experiment: Cytotoxicity against human K562 cells assessed as growth inhibition at 10 uM after 48 hrs by SRB assay; assay type: functional; conditions: K562, 48 h, read-out: GI; summary of the method: as §1
compound,measurement,setting,value
COc1cc(C(=O)c2cc(OC)c(O)c(OC)c2)c(OC)cc1F,inhibition of growth at 10 µM,[1],21%
same,inhibition of growth at 10 µM,[2],22%
same,inhibition,[3],48%
C=C(c1ccc(OC)c(O)c1)c1cc(F)c(F)c(OC)c1F,GI50,[4],209 nM
same,GI50,[5],94 nM
same,GI50,[6],61 nM
same,GI50,[7],38 nM
same,GI50,[8],23 nM
same,GI50,[9],75 nM
same,GI50,[10],94 nM
same,GI50,[11],55 nM
same,GI50,[12],37 nM
same,GI50,[13],343 nM
same,GI50,[14],38 nM
same,GI50,[15],19 nM
same,GI50,[16],31 nM
same,GI50,[17],140 nM
same,GI50,[18],45 nM
same,GI50,[19],176 nM
same,GI50,[20],47 nM
same,GI50,[21],139 nM
same,GI50,[22],15 nM
same,GI50,[23],45 nM
same,GI50,[24],385 nM
same,GI50,[25],52 nM
same,GI50,[26],25 nM
same,GI50,[27],37 nM
same,IC50,[28],42200 nM
same,GI50,[29],44 nM
same,GI50,[30],217 nM
same,GI50,[31],67 nM
same,inhibition,[3],77%
same,GI50,[32],67 nM
COc1ccc(C(O)c2cc(F)c(F)c(OC)c2F)cc1O (centres undefined),inhibition of growth at 10 µM,[33],53%
same,inhibition of growth at 10 µM,[34],35%
same,inhibition of growth at 10 µM,[35],26%
same,inhibition of growth at 10 µM,[2],33%
same,inhibition of growth at 10 µM,[36],41%
same,inhibition,[3],49%
